Source: ChEMBL document CHEMBL1142858, “Conformationally constrained analogues of diacylglycerol (DAG). 27. Modulation of membrane translocation of protein kinase C (PKC) isozymes alpha and delta by diacylglycerol lactones (DAG-lactones) containing rigid-rod acyl groups” (J Med Chem, 2007)
Calls of active or inactive are those of the source. No cut-off for these calls is given here.

Experiments:
[1] = Inhibition of cell proliferation in WEHI231 cell line after 48 hrs; type: functional, cell-based; conditions: Mus musculus, WEHI231, 48 h
How it was run: (§1)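 WEHI-231 cells in DMEM with 10% FBS and 50 µM β-mercaptoethanol are plated at 1 × 10⁵ viable cells/mL and dosed 24 h later (final DMSO 0.1%) for 48 h. Cells are triturated to single-cell suspension and counted on a Coulter counter. Counts are given as % of the DMSO control. Mean ± SEM of three independent experiments.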

[2] = biological target: Protein kinase C alpha type (Homo sapiens, UniProt P17252); assay: Displacement of [3H]PDBu from PKCalpha
How it was run: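 Competition with [3H]PDBu for binding to recombinant single isozyme PKC alpha in the presence of phosphatidylserine. ID50 is taken from a least-squares fit of a sigmoidal competition curve. Ki = ID50/(1 + L/Kd), where L is free [3H]PDBu at the ID50 and Kd is the [3H]PDBu dissociation constant. Mean ± standard error, three determinations.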

U-937 [3] = assay: Induction of attachment of U937 cells after 48 hrs; type: functional, cell-based; conditions: Homo sapiens; for EC50: U-937, 48 h
How it was run: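 U937 monocytes in RPMI-1640 with 10% FBS are plated at 1 × 10⁵ cells/mL and exposed (final DMSO 0.1%) for 48 h. Non-attached cells and attached cells (after trypsinization) are counted on a Coulter counter. Attached cells are expressed as % of total cells. Mean ± SEM of three independent experiments.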

CHO [4] = assay: Translocation of PKCdelta from cytosol to membrane in CHO cells; type: functional, cell-based; conditions: Cricetulus griseus
How it was run: (§2)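 CHO cells in F12-K with 10% FBS are transfected with GFP-tagged PKC alpha or PKC delta. Live cells are imaged by confocal microscopy with 488 nm excitation, time-lapse every 30 s. Redistribution from cytosol to plasma and internal membranes is followed before and after ligand addition at 10 or 20 µM, over up to about 120 min. Three independent experiments.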

[5] = Induction of IL6 secretion in WEHI231 cells at 30 uM after 24 hrs relative to 10 uM PMA; type: functional, Mus musculus; conditions: in the assay text read “10 nM PMA” for “10 uM PMA”
How it was run: (§3)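 WEHI-231 cells are grown in DMEM with 10% FBS and 50 µM β-mercaptoethanol. They are plated at 1 × 10⁵ viable cells/mL and dosed 24 h later (final DMSO 0.1%) for 6 or 24 h. IL-6 in the supernatant is measured by ELISA, one measurement per experiment. It is expressed as % of IL-6 induced by 10 nM PMA at 6 h.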

[6] = Induction of IL6 secretion in WEHI231 cells at 30 uM after 6 hrs relative to 10 uM PMA; type: functional, Mus musculus; conditions: in the assay text read “10 nM PMA” for “10 uM PMA”; how it was run: as §3
[7] = Stimulation of ERK phosphorylation in LNCaP cells after 30 min; type: functional, cell-based; conditions: Homo sapiens, 0.5 h
How it was run: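 LNCaP prostate cells in RPMI-1640 with 10% FBS, plated at about 60% confluency and treated 24 h later with a range of concentrations for 15 or 30 min. Cells were washed with PBS and total lysates run on 10% SDS-PAGE, blotted and probed with anti-phosphoERK. Band intensity was expressed relative to 100 nM PMA (= 100%). Approximate EC50 was read from the graph; mean ± SEM of three experiments.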

CHO [8] = assay: Translocation of PKCalpha from cytosol to membrane in CHO cells; type: functional, cell-based; conditions: Cricetulus griseus; how it was run: as §2
[9] = Inhibition of cell proliferation in WEHI231 cell line at 10 uM after 48 hrs; type: functional; conditions: Mus musculus, WEHI231, 48 h; how it was run: as §1
LNCaP = assay: Stimulation of ERK phosphorylation in LNCaP cells at 10 uM after 30 min relative to PMA; type: cell-based; conditions: Homo sapiens
How it was run: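 LNCaP prostate cells in RPMI-1640 with 10% FBS are plated at about 60% confluency and treated 24 h later for 15 or 30 min. Cells are PBS-washed and lysed, and lysates go through 10% SDS-PAGE and immunoblotting with anti-phosphoERK. Phospho-ERK band intensity is expressed relative to 100 nM PMA (= 100%).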

U-937 [10] = assay: Reduction of PMA-induced attachment of U937 cells at 30 uM after 48 hrs; type: functional, cell-based; conditions: Homo sapiens
CHO [11] = assay: Translocation of PKCalpha from cytosol to membrane in CHO cells at 20 uM after 120 mins; type: functional, cell-based; conditions: Cricetulus griseus; how it was run: as §2
CHO [12] = assay: Translocation of PKC from cytosol to membrane in CHO cells; type: functional, cell-based; conditions: Cricetulus griseus; how it was run: as §2

Row | SMILES | EC50 [1] [nM] | Ki [2] [nM] | EC50 (U-937 [3]) [nM] | also measured
1 | COc1ccc(C#Cc2ccc(C#Cc3ccc(C(=O)OCC4(CO)CC(=C(C)C)C(=O)O4)cc3)cc2)cc1 (centres undefined) | 430 | 5.88 | 260 | 
2 | CCCCCCCCCC(=O)OCC1(CO)CC(=C(C)C)C(=O)O1 (centres undefined) |  | 15.9 |  | Activity (CHO [4]): Active; Activity [5]: 25%; Activity (U-937 [3]): inactive; Activity [6]: 80%; EC50 [7]: 3000 nM; Activity (CHO [8]): Active
3 | CC(C)=C1CC(CO)(COC(=O)c2ccc(C#Cc3ccc(C#Cc4ccc(OCCOCCOCCOC(=O)N(CC(=O)OC(C)(C)C)CC(=O)OC(C)(C)C)cc4)cc3)cc2)OC1=O (centres undefined) |  | 18.3 |  | Activity (U-937 [3]): Active; inhibition at 10 µM [9]: 35%
4 | CC(C)=C1CC(CO)(COC(=O)c2ccc(C#Cc3ccc(C#Cc4ccc(OCCOCCOCCN(CC(=O)OC(C)(C)C)CC(=O)OC(C)(C)C)cc4)cc3)cc2)OC1=O (centres undefined) |  | 111 |  | 
5 | COC(=O)COc1ccc(C#Cc2ccc(C#Cc3ccc(C#Cc4ccc(C(=O)OCC5(CO)CC(=C(C)C)C(=O)O5)cc4)cc3)cc2)cc1 (centres undefined) |  | 127 |  | 
6 | CCCCCCCCCCCCCC(=O)O[C@@H]1[C@@H](C)[C@@]2(O)[C@@H](C=C(CO)C[C@]3(O)C(=O)C(C)=C[C@@H]23)[C@@H]2C(C)(C)[C@]12OC(C)=O [PHORBOL MYRISTATE ACETATE] | 0.85 |  | 0.45 | 
7 | C#Cc1ccc(C#Cc2ccc(C(=O)OCC3(CO)CC(=C(C)C)C(=O)O3)cc2)cc1 (centres undefined) | 3000 | 5.23 |  | Activity (CHO [4]): Active; EC50 [7]: 400 nM; Activity (CHO [8]): Active
8 | COC(=O)CCCCCCCCCCCCCCCOc1ccc(C#Cc2ccc(C#Cc3ccc(C(=O)OCC4(CO)CC(=C(C)C)C(=O)O4)cc3)cc2)cc1 (centres undefined) | 3000 | 52.7 | 1000 | Activity (LNCaP): Active
9 | COC(=O)COc1ccc(C#Cc2ccc(C#Cc3ccc(C(=O)OCC4(CO)CC(=C(C)C)C(=O)O4)cc3)cc2)cc1 (centres undefined) |  | 15.8 |  | 
10 | C#Cc1ccc(C#Cc2ccc(C#Cc3ccc(C(=O)OCC4(CO)CC(=C(C)C)C(=O)O4)cc3)cc2)cc1 (centres undefined) | 400 | 11.6 | 250 | Activity (U-937 [10]): Active; Activity (CHO [11]): Active
11 | CC(C)=C1CC(CO)(COC(=O)c2ccc(C#Cc3ccc(C#Cc4ccc(OCCOCCOCCOC(=O)N(CC(=O)O)CC(=O)O)cc4)cc3)cc2)OC1=O (centres undefined) |  | 1390 |  | Activity (CHO [12]): Active
